PMC11476771 (BMC Nephrology, 2024)
Where two headings read alike, the source gives them in different places.

What was measured:
[1] = format: in vivo, human
Summary of the method: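 Open-label, parallel-group, single 3.0 mcg/kg IV dose by check-in weight in NDD subjects stratified by MDRD eGFR, and in matched healthy controls. Plasma sampled predose to 72 h; urine collected in intervals to 72 h. LC-MS/MS (LLOQ 0.1 ng/mL plasma, 1.0 ng/mL urine); noncompartmental parameters. ANCOVA on ln Cmax/AUCinf (covariates age, weight, BMI, sex) gave geometric mean ratios with 90% CI. CL was regressed linearly on eGFR.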

Multiple-dose phase 2 = format: in vivo, human; details: for Dose proportionality of Cmax and AUC0 − 48 (power model): 0.5, 1.0, 2.5 mcg/kg, 95% CIs included 1
Summary of the method: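 Randomized, double-blind, placebo-controlled dose escalation in HD subjects. Sequential cohorts of 8 (6 active, 2 placebo), randomized 3:1 within strata of urine output. IV bolus given within 15 min after each of 3 HD sessions over 1 week. Serial plasma sampled days 1–8 by LC-MS/MS (LLOQ 0.1 ng/mL). Noncompartmental parameters; RAC from day 5:day 1 AUC0−48; power-model dose proportionality.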

Safety [2] = format: in vivo, human; details: single IV 3.0 mcg/kg
Safety [3] = format: in vivo, human; details: HD subjects; multiple-dose PK study
[4] = hemodialysis patients after treatment discontinued; cited from earlier work

With `CC(C)C[C@@H](NC(=O)[C@@H](Cc1ccccc1)NC(=O)[C@H](N)Cc1ccccc1)C(=O)N[C@H](CCCCN)C(=O)N1CCC(N)(C(=O)O)CC1` [difelikefalin] the “Intercept of total CL versus eGFR” value ([1]; CL value = intercept + slope * eGFR, IV 3.0 mcg/kg, 95% CI 3.734794–20.470724) was 12.1, the “Slope of total CL versus eGFR” value ([1]; CL value = intercept + slope * eGFR, IV 3.0 mcg/kg, NDD subjects with impaired or normal renal function, 95% CI 0.482284–0.718031, P < 0.0001) was 0.6002 and the “Exposure relative to healthy subjects” value ([1]; moderate renal impairment vs healthy subjects, single IV 3.0 mcg/kg) was 1.7 fold. The “Reduction of clearance compared with healthy subjects” value ([1]; moderate renal impairment, single IV 3.0 mcg/kg) was 47.0%, the “Exposure relative to healthy subjects” value ([1]; severe renal impairment vs healthy subjects, single IV 3.0 mcg/kg) was 3.3 fold and the “Reduction of clearance compared with healthy subjects” value ([1]; severe renal impairment, single IV 3.0 mcg/kg) was 71.7%. The “Time of peak plasma concentration” value ([1]; single IV 3.0 mcg/kg, first post-dose PK sample, across all treatment groups) was 2 to 3 min, the “Dose proportionality of Cmax and AUC0 − 48 (power model)” value (Multiple-dose phase 2; HD subjects) was “slope values were all close to unity” and the “Dose proportionality of Cmax and AUC0 − 48 (power model)” value (Multiple-dose phase 2; HD subjects, listed as IV difelikefalin) was “demonstrated dose proportionality”. The “Mean t1/2, range over dose groups” value (Multiple-dose phase 2; HD subjects, day 1, 0.5-2.5 mcg/kg) was 1390 to 1870 min, the “Mean accumulation ratio (RAC), range over dose groups” value (Multiple-dose phase 2; HD subjects, day 5, 3 dose groups) was 1.0–1.2 and the “Increase of half-life in HD subjects compared with normal renal function” value (Multiple-dose phase 2; cross-study comparison) was “approximately 10 fold”. The “Clearance in HD subjects prior to dialysis as % of healthy subjects” value (Multiple-dose phase 2; cross-study comparison, reference is 2.5 mcg/kg HD group) was 14%, the Tmax (Multiple-dose phase 2; human, in vivo, iv) was 5 min and the Subjects with vomiting (Safety [2]; 3/36 subjects) was 8.3%. For the same molecule, the Subjects with dizziness (Safety [2]; 4/36 subjects) was 11.1%, the “Subjects with mild headache” value (Safety [2]; 4/36 subjects) was 11.1% and the “Subjects with paresthesia (mild)” value (Safety [2]; 5/36 subjects) was 13.9%. The “Subjects reporting TEAEs” value (Safety [2]; 17/36 subjects) was 47.2%, the “Serious AEs” value (Safety [2]; all 36 subjects) was “none were serious AEs” and the “Total number of TEAEs” value (Safety [2]; all 36 subjects) was 37. For the same molecule, the “TEAEs considered related to study drug” value (Safety [2]; all 36 subjects, number of events) was 17, the “TEAEs of moderate severity” value (Safety [2]; number of events, most TEAEs mild) was 7 and the “SAEs, severe TEAEs, TEAEs leading to discontinuation, deaths” value (Safety [3]) was “no SAEs, severe TEAEs, TEAEs that led to drug discontinuations, or deaths”. The “Detectability in plasma after dialysis cycles” value [4] was “no longer detectable in plasma after 2 dialysis cycles” and the “Reduction of plasma concentration by a single dialysis cycle” value [4] was “approximately 83%”.
